According to PMC2191409 (The Journal of Experimental Medicine, 1994):

Tested on: MZ2-MEL.61 cells (D-) expressing HLA-A1
Assay: Peptide sensitization assay
Assay type: cell-based, human
Conditions: CTL clone 20/38
Summary of the method: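 Target cells (MZ2-MEL.61, antigen-loss D− variant, HLA-A1+) were 51Cr-labelled for 1 h at 37°C and washed extensively. 1,000 cells/well were preincubated 30 min at 37°C with various concentrations of synthetic test peptide (>90% HPLC purity; stock in 0.02 M PBS). CTL 20/38 were then added in equal volume at E/T 10:1. Chromium release was read after 4 h at 37°C. D+ and D− MZ2-MEL cells without peptide served as reference.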

Sequence: EVDPIGHVY [MAGE-6 derived peptide]
- Recognition by the anti-MZ2-D CTL clone: not recognized
